This is an account of results in ChEMBL document CHEMBL4257575, “Discovery of Novel Flavonoid Dimers To Reverse Multidrug Resistance Protein 1 (MRP1, ABCC1) Mediated Drug Resistance in Cancers Using a High Throughput Platform with "Click Chemistry"” (J Med Chem, 2018).

What all share (format): cell-based
The target of series [1] is T1, Multidrug resistance-associated protein 1 (Homo sapiens, UniProt P33527). Put plainly: Inhibition of MRP1 in human 2008/MRP1 cells assessed as potentiation of doxorubicin-induced cytotoxicity by measuring cell survival at 2 uM after 5 days by MTS assay relative to control. The following applies: 120 h. The essentials:
(§1)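 2008/MRP1 cells (retroviral human MRP1 transfectant; RPMI 1640, 10% FBS) at 4,000 per well, with 100 nM doxorubicin plus crude, unpurified click products in DMSO: 2 µM in the primary screen, 1 µM in the secondary. Incubated 5 days at 37 °C. MTS/PMS added for 2 h at 37 °C, absorbance read at 490 nm. % survival is relative to wells without DOX or product. Run in triplicate, at least three experiments.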
For orientation: Formazan colour is commonly taken as a measure of viable cells.

Series [2] can be described thus: Cytotoxicity against human 2008/MRP1 cells assessed as cell survival at 2 uM after 5 days by MTS assay relative to control. To be noted: read-out: Survival.
For series [3], the target named is T1, Multidrug resistance-associated protein 1. Put plainly: Inhibition of MRP1 in human 2008/MRP1 cells assessed as potentiation of doxorubicin-induced cytotoxicity by measuring cell survival at 1 uM after 5 days by MTS assay relative to control. To be noted: 120 h. The essentials:
as §1

The test system of a further series is L929. Put plainly: Cytotoxicity against mouse L929 cells assessed as reduction in cell survival after 5 days by MTS assay. To be noted: L929, 120 h.
The species entered for a further series is Homo sapiens. Briefly: Inhibition of P-gp in human LCC6MDR cells assessed as potentiation of paclitaxel-induced cytotoxicity by measuring fold reduction in paclitaxel IC50 at 1 uM after 5 days by MTS assay relative to paclitaxel alone.

T1 sequence (P33527 whole entry): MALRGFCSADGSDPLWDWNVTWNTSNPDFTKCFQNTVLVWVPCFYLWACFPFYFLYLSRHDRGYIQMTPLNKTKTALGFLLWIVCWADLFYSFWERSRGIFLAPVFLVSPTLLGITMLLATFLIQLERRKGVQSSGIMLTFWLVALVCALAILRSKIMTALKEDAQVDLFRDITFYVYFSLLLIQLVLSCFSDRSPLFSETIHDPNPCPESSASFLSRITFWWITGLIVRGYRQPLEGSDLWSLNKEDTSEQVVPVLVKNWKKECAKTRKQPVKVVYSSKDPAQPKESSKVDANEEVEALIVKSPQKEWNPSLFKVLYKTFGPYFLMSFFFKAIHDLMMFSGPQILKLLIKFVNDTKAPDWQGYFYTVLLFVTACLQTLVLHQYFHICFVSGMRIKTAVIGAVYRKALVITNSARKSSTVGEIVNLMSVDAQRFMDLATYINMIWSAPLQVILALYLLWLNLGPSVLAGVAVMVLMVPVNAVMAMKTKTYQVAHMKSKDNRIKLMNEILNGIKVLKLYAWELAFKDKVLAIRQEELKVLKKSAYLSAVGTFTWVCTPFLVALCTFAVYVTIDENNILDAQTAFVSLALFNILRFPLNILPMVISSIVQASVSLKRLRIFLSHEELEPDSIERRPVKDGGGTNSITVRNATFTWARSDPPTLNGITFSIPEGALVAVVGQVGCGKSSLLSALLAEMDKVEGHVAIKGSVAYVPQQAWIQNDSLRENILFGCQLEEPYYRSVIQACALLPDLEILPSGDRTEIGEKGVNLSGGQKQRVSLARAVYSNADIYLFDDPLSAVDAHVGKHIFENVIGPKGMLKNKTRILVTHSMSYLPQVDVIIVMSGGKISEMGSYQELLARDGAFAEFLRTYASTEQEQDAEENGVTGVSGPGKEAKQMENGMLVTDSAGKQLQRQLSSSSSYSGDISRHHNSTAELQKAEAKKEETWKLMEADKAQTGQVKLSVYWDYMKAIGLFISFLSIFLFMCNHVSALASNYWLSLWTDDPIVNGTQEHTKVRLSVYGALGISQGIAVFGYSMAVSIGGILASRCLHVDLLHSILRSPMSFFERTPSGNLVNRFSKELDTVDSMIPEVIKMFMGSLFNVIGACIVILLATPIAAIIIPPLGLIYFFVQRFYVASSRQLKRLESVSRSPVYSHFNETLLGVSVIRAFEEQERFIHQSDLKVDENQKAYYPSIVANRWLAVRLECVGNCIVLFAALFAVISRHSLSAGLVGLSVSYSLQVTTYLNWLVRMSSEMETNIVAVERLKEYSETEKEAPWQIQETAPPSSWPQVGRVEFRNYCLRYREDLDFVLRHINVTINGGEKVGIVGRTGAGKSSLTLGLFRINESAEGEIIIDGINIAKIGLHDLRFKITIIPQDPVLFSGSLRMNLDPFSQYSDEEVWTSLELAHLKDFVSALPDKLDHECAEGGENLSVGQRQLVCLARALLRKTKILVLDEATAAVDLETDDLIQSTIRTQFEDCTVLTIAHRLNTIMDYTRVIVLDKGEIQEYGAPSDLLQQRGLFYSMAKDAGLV

`O=c1cc(-c2ccc(OCCCc3cn(CCOCCOc4ccc5c(=O)cc(-c6ccccc6)oc5c4)nn3)cc2)oc2ccccc12`: the Survival in series [1] is given as 39%. Moreover, in series [2], the viability at 120 h, 2 µM came to 39%.

With `Cc1ccc2oc(-c3ccc(OCCCCc4cn(CCOCCOCCOc5ccc6c(=O)cc(-c7ccccc7)oc6c5)nn4)cc3)cc(=O)c2c1`, the Survival in series [1] is reported as 33%; in series [3] it was 65%. For the same molecule, the viability at 120 h, 2 µM in series [2] turned out to be 89%.

`COc1cccc(COc2c(-c3ccc(OCCCCc4cn(CCOCCOCCOc5ccc(-c6cc(=O)c7cc(C)ccc7o6)cc5)nn4)cc3)oc3ccccc3c2=O)c1`: the Survival in series [1] is 46%. The viability at 120 h, 2 µM in series [2] was found to be 50%.

In the case of `O=c1cc(-c2ccc(OCCOCCn3cc(CN(Cc4ccccc4)Cc4cn(CCOCCOc5ccc(-c6cc(=O)c7ccccc7o6)cc5)nn4)nn3)cc2)oc2ccccc12`, the results for the Survival in series [1] and in series [3] were 49% and 79%, respectively. In series [2], the viability at 120 h, 2 µM worked out at 92%.

Turning to `COCOc1cc(OCc2ccccc2)c2c(=O)cc(-c3ccc(OCCCc4cn(CCOCCOc5ccc(-c6cc(=O)c7ccccc7o6)cc5)nn4)cc3)oc2c1`, the Survival in series [1] is given as 39%; in series [3] it was 64%. Also, in series [2], the viability at 120 h, 2 µM was determined as 95%.

Broadly, the IC50 is the concentration that inhibits the measured activity by half. On to `CN(C)C(=O)CCSC(SCCC(=O)O)c1cccc(/C=C/c2ccc3ccc(Cl)cc3n2)c1` (stereo unspecified) [MK-571], for which the IC50 with L929 was above 100 µM.

As for `O=C1c2ccccc2C(=O)N1CCc1cn(CCOc2cccc3c(=O)cc(-c4ccccc4)oc23)nn1`, the Survival in series [1] is on record as 37%. Also, the viability at 120 h, 2 µM in series [2] came out at 11%.

As to `O=C1c2ccccc2C(=O)N1CCc1cn(CCOCCOCCOc2ccc3c(=O)cc(-c4ccccc4)oc3c2)nn1`, the Survival in series [1] came out at 41%. In addition, in series [2], the viability at 120 h, 2 µM turned out to be 23%.

With `COc1cccc(COc2c(-c3ccc(OCCCCc4cn(CCOCCOc5ccc(-c6cc(=O)c7ccccc7o6)cc5)nn4)cc3)oc3ccccc3c2=O)c1`, in series [1], the Survival is reported as 40%. Also, the viability at 120 h, 2 µM in series [2] came to 63%.

As for `COc1cccc(COc2c(-c3ccc(OCCCCc4cn(CCOCCOCCOc5ccc(-c6oc7ccccc7c(=O)c6OCc6ccccc6)cc5)nn4)cc3)oc3ccccc3c2=O)c1`, in series [1], the Survival is 33%. Moreover, in series [2], the viability at 120 h, 2 µM was determined as 53%.

With `O=c1cc(-c2ccccc2)oc2cc(OCCOCc3cn(CCOCCOc4ccc(-c5oc6ccccc6c(=O)c5OCc5ccccc5)cc4)nn3)ccc12`, the figures for the Survival in series [1] and in series [3] were 46% and 56%, respectively. The viability at 120 h, 2 µM in series [2] was 85%.

Regarding `O=c1cc(-c2ccc(OCCOCCOCCn3cc(CN(Cc4ccccc4)Cc4cn(CCOCCOCCOc5ccc(-c6cc(=O)c7ccccc7o6)cc5)nn4)nn3)cc2)oc2ccccc12`, in series [1], the Survival is recorded as 29%. Further, the viability at 120 h, 2 µM in series [2] was 49%.

On to `Cc1ccc2oc(-c3ccc(OCCCCc4cn(CCOCCOCCOc5ccc(-c6cc(=O)c7ccccc7o6)cc5)nn4)cc3)cc(=O)c2c1`, for which the Survival in series [1] is reported as 39%. Also, in series [2], the viability at 120 h, 2 µM was found to be 68%.

In the case of `O=c1cc(-c2ccccc2)oc2cc(OCCN(Cc3ccccc3)Cc3cn(CCOCCOc4ccc(-c5oc6ccccc6c(=O)c5OCc5ccccc5)cc4)nn3)ccc12`, the Survival in series [1] was 49%; in series [3], 53%. Moreover, the viability at 120 h, 2 µM in series [2] turned out to be 82%.

Take `O=c1cc(-c2ccc(OCCCc3cn(CCOCCOc4ccc(-c5cc(=O)c6cc(F)ccc6o5)cc4)nn3)cc2)oc2ccccc12`: the Survival in series [1] is on record as 39%. Besides, the viability at 120 h, 2 µM in series [2] came out at 43%.

Take `O=C1c2ccccc2C(=O)N1CCc1cn(CCOCCOCCOc2ccc(-c3cc(=O)c4cc(F)ccc4o3)cc2)nn1`: in series [1], the Survival is listed as 28%. The viability at 120 h, 2 µM in series [2] was 10%.

Turning to `CCc1ccc(O)c(C(=O)/C=C/c2ccc(OCCCCc3cn(CCOCCOc4ccc(-c5cc(=O)c6ccccc6o5)cc4)nn3)cc2)c1`, the Survival is listed as 40% in series [1] and 66% in series [3]. Moreover, in series [2], the viability at 120 h, 2 µM was found to be 95%.

In the case of `COc1cccc(COc2c(-c3ccc(OCCOCCn4cc(COCCOc5ccc6c(=O)cc(-c7ccccc7)oc6c5)nn4)cc3)oc3ccccc3c2=O)c1`, the figures for the Survival in series [1] and in series [3] were 47% and 71%, respectively. Further, in series [2], the viability at 120 h, 2 µM worked out at 88%.

`O=c1cc(-c2ccc(OCCOCCOCCn3cc(CN(CCOc4ccc5c(=O)cc(-c6ccccc6)oc5c4)Cc4ccccc4)nn3)cc2)oc2ccccc12`: the Survival in series [1] is 45%; in series [3], 48 to 63%. Besides, the viability at 120 h, 2 µM in series [2] came out at 74%. Besides, the concentration for half-maximal inhibition (IC50) with L929 was above 100 µM. Moreover, in the series listed under Homo sapiens, the Ratio IC50 turned out to be 31.7.

Regarding `O=C(/C=C/c1ccc(OCCCCc2cn(CCOCCOc3ccc(-c4cc(=O)c5ccccc5o4)cc3)nn2)cc1)c1ccccc1O`, the Survival in series [1] came to 39%; in series [3], 56%. Also, the viability at 120 h, 2 µM in series [2] was found to be 83%.

Regarding `O=c1cc(-c2ccc(OCCCc3cn(CCOCCOCCOc4ccc(-c5cc(=O)c6cc(F)ccc6o5)cc4)nn3)cc2)oc2ccccc12`, the Survival in series [1] was 46%. Moreover, the viability at 120 h, 2 µM in series [2] turned out to be 44%.

Take `O=c1cc(-c2ccccc2)oc2cc(OCCCCc3cn(CCOCCOCCOc4ccc(-c5cc(=O)c6cc(F)ccc6o5)cc4)nn3)ccc12`: the Survival in series [1] is 47%; in series [3] it was 59%. Besides, the viability at 120 h, 2 µM in series [2] was determined as 92%.

For the molecule `O=c1cc(-c2ccccc2)oc2cc(OCCOCCn3cc(CN(CCOc4ccc5c(=O)cc(-c6ccccc6)oc5c4)Cc4ccccc4)nn3)ccc12`, the Survival in series [1] came to 46%; in series [3], 54%. The viability at 120 h, 2 µM in series [2] came to 80%.

Consider `O=C1c2ccccc2C(=O)N1CCc1cn(CCOCCOc2ccc(-c3cc(=O)c4cc(F)ccc4o3)cc2)nn1`, for which the Survival in series [1] is 39%. In addition, the viability at 120 h, 2 µM in series [2] turned out to be 14%.

Take `O=c1cc(-c2ccc(OCCCc3cn(CCOCCOCCOc4ccc5c(=O)cc(-c6ccccc6)oc5c4)nn3)cc2)oc2ccccc12`: the Survival amounted to 42% in series [1] and 54% in series [3]. Also, the viability at 120 h, 2 µM in series [2] came to 49%.

For `O=c1[nH]c(-c2ccc(OCCCc3cn(CCOCCOc4ccc5c(=O)cc(-c6ccccc6)oc5c4)nn3)cc2)nc2ccccc12`, the Survival in series [1] was 49%; in series [3] it was 70%. The viability at 120 h, 2 µM in series [2] was found to be 65%.

On to `O=c1cc(-c2ccc(OCCCc3cn(CCOCCOCCOc4ccc(-c5oc6ccccc6c(=O)c5OCc5ccccc5)cc4)nn3)cc2)oc2ccccc12`, for which the Survival in series [1] came to 45%; in series [3], 62%. The viability at 120 h, 2 µM in series [2] stood at 39%.

For `O=C1c2ccccc2C(=O)N1CCc1cn(CCOCCOCCOc2ccc(-c3oc4ccccc4c(=O)c3OCc3ccccc3)cc2)nn1`, the Survival in series [1] is on record as 34%. The viability at 120 h, 2 µM in series [2] was 16%.

With `O=c1cc(-c2ccc(OCCCc3cn(CCOCCOc4cccc(-c5oc6ccccc6c(=O)c5OCc5ccccc5)c4)nn3)cc2)oc2cc(F)ccc12`, the Survival in series [1] was 45%; in series [3], 55%. Further, the viability at 120 h, 2 µM in series [2] worked out at 99%.

Turning to `O=C(/C=C/c1ccc(OCCCCc2cn(CCOCCOc3ccc(-c4cc(=O)c5ccccc5o4)cc3)nn2)cc1)c1ccc(F)cc1O`, the Survival was 42% in series [1] and 66% in series [3]. Also, the viability at 120 h, 2 µM in series [2] came out at 90%.

Take `O=c1cc(-c2ccc(OCCCc3cn(CCOCCOCCOc4ccc(-c5oc6ccccc6c(=O)c5OCc5ccccc5)cc4)nn3)cc2)oc2cc(F)ccc12`: the Survival in series [1] is listed as 37%; in series [3], 53%. Besides, in series [2], the viability at 120 h, 2 µM was found to be 97%.

With `O=C1c2ccccc2C(=O)N1CCc1cn(CCOCCOc2ccc(-c3cc(=O)c4ccccc4o3)cc2)nn1`, the Survival in series [1] was determined as 37%. In addition, the viability at 120 h, 2 µM in series [2] came to 18%.

With `Cc1ccc2oc(-c3ccc(OCCCCc4cn(CCOCCOc5ccc6c(=O)cc(-c7ccccc7)oc6c5)nn4)cc3)cc(=O)c2c1`, the Survival amounted to 34% in series [1] and 46% in series [3]. Besides, the viability at 120 h, 2 µM in series [2] turned out to be 93%. Moreover, the IC50 in the series on L929 was above 100 µM. The Ratio IC50 in the series filed under Homo sapiens was determined as 54.7.

As to `O=c1cc(-c2ccccc2)oc2cc(OCCOCCOCCn3cc(CCCOc4ccc(-c5cc(=O)c6cc(F)ccc6o5)cc4)nn3)ccc12`, the Survival in series [1] is given as 40%. For the same molecule, the viability at 120 h, 2 µM in series [2] amounted to 105%.

For `O=c1cc(-c2ccc(OCCOCCn3cc(CN(CCOc4ccc5c(=O)cc(-c6ccccc6)oc5c4)Cc4ccccc4)nn3)cc2)oc2ccccc12`, the Survival in series [1] is 26%; in series [3] it was 29%. In addition, the viability at 120 h, 2 µM in series [2] was determined as 97%. The IC50 with L929 is above 100 µM. Besides, the Ratio IC50 in the series filed under Homo sapiens was determined as 38.7.

On to `O=C1c2ccccc2C(=O)N1CCc1cn(CCOCCOCCOc2ccc(-c3cc(=O)c4ccccc4o3)cc2)nn1`, for which, in series [1], the Survival came out at 28%. Moreover, the viability at 120 h, 2 µM in series [2] was 4%.

With `O=c1cc(-c2ccc(OCCOCCn3cc(CCCOc4ccc(-c5cc(=O)c6ccc(F)cc6o5)cc4)nn3)cc2)oc2ccccc12`, the Survival in series [1] is recorded as 21%; in series [3] it was 29%. Also, the viability at 120 h, 2 µM in series [2] turned out to be 91%. Also, in the series with L929, the IC50 was above 100 µM. The Ratio IC50 in the series filed under Homo sapiens is 63.5.
